Assay outcomes deposited in PubChem by several laboratories.
Only some compounds are listed: those with a hit (about 2.5% of all), similar ones and a draw of the others.
MsrA inh – bovine MsrA enzyme inhibitors, primary screen, biochemical, absorbance, HTS; Methionine sulfoxide reductase A (Bos taurus); inhibition, % at 15.5 µM; AID 651718, 2012; 360,000 tested, 0.75% active; purified bovine MsrA, absorbance read-out; in the data active = inhibition above about 4.5%
MsrA act – bovine MsrA enzyme activators, primary screen, biochemical, absorbance, HTS | Methionine sulfoxide reductase A (Bos taurus) | purified bovine MsrA, absorbance read-out | activation, % at 10.6 µM | 360,000 tested, 0.3% active; in the data active = activation above about 7.5%
NR2E3 ag-1 – NR2E3 agonists in two-hybrid cells, primary screen, cell-based, luminescence, CHO-S, Gal4-NCOR/VP16-NR2E3 | Photoreceptor-specific nuclear receptor (Homo sapiens), Q9Y5X4 | luciferase | inhibition of corepressor binding, % at 3.98 µM | 360,000 tested, 0.35% active | AID 602229, 2012;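 active = inhibition above the mean of all tested compounds plus 3 SD, cut at about 70% in these data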;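 also: higher means lower luciferase signal from less NR2E3 corepressor binding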
NadD block – inhibitors of S. aureus NadD, primary screen, biochemical, colorimetric, uHTS; Nicotinate-nucleotide adenylyltransferase NadD (Staphylococcus aureus N315); purified NadD enzyme, colorimetric absorbance read-out; inhibition, % at 20 µM; 360,000 tested, 0.78% active; AID 602399, 2012; in the data active = inhibition above about 26%
GalR3 antag – GalR3 antagonists in HEK293 cells, primary screen, cell-based, fluorescence readout; inhibition, % at 3 µM; HEK293 GalR3-CNG cAMP membrane potential fluorescence; galR3 body fused to GalR1 C-terminus; 360,000 tested, 0.44% active; Galanin receptor type 3 (Homo sapiens), O60755;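 active = inhibition above the screen-wide average plus 3 SD, cut at about 13% in these data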;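 also: forskolin and galanin both at EC90 stimulate the cells; cAMP rise reported by CNG channel membrane potential dye signal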
NR2E3 ag-2 – inhibitors of NR2E3-RetCOR corepressor binding, primary screen, NR2E3 agonist project, biochemical, TR-FRET, GST-NR2E3, biotin-RetCOR. Photoreceptor-specific nuclear receptor (Homo sapiens), Q9Y5X4. inhibition of corepressor binding, % at 4.78 µM. 1536-well. 320,000 tested, 0.12% active;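 active = percent inhibition above the cutoff of mean plus 3 SD of all tested compounds, set per screening campaign, cut at about 20% in these data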
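System: GST-tagged NR2E3 plus biotinylated RetCOR corepressor; Buffer or medium: pH 7.5 Tris-based buffer; Probe or stimulus: RetCOR corepressor, biotinylated, 7 nM; Doses: compound at 4.8 µM, single dose; Schedule: 5 h incubation at 4 °C; Technique: time-resolved FRET; Evaluation: percent inhibition of TR-FRET ratio; Replication: one well per compound, singlicate testing.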
NR2E3 agonist cf – NR2E3 agonists, confirmation, biochemical, TR-FRET | shares compounds with NR2E3 ag-2 | cell-free NR2E3 corepressor release, 5 h | activation (reported as inhibition), % at 3.98 µM | 360 tested, 39% active; in the data active = activation above about 20%
PPARg-NCOR2 ctr – agonists of PPARg-NCOR2 corepressor interaction, counter-screen for NR2E3 agonist project, biochemical, TR-FRET; TR-FRET PPARg-NCOR2 coregulator interaction; inhibition, % at 3.98 µM; AID 504787, 2011; shares compounds with NR2E3 ag-2; 360 tested, 45% active; in the data active = inhibition above about 20%
Of the large screens only hits and unclear results are named; the others gave an inactive call (follow-up assays come after a bar, where shown).

O=C(C1=C(O)C(=O)N(CCN2CCOCC2)C1c1ccc([N+](=O)[O-])cc1)c1cc2ccccc2o1 (stereo unspecified)	none (no result: MsrA inh, GalR3 antag)
C=CCn1c(Sc2nnc(C)s2)nc2c1c(=O)[nH]c(=O)n2C	none
Cc1cccc(N(CC(=O)NC2CCCC2)C(=O)CS(=O)CC(=O)Nc2ccc3c(c2)OCO3)c1 (stereo unspecified)	none
COc1ccc(-c2nc(C#N)c(NCc3cccnc3)o2)cc1OC	none
CC(=O)C1=C(O)C(=Cc2ccccc2)OC1=O	none (no result: NR2E3 ag-2)
CC(OC(=O)CCC(=O)c1ccc(Cl)s1)C(=O)NC1(C#N)CCCCC1 (stereo unspecified)	NR2E3 ag-2 24 | NR2E3 agonist cf inactive | PPARg-NCOR2 ctr inactive
Cc1cccc(N(CC(=O)N2CCN(C)CC2)S(=O)(=O)c2ccccc2)c1	none
O=C(O)c1cccc2c1C(=O)c1ccc(-c3ccc(F)cc3OCc3ccccc3)cc1S2(=O)=O	none (no result: MsrA inh, GalR3 antag)
CCc1cc2cc(C(=O)Nc3ccc(F)cc3)sc2s1	NR2E3 ag-2 30 | NR2E3 agonist cf inactive | PPARg-NCOR2 ctr inactive
Cc1ccccc1Nc1cc2ccccc2c(=O)[nH]1	NR2E3 ag-2 25 (no result: MsrA inh, GalR3 antag) | NR2E3 agonist cf inactive | PPARg-NCOR2 ctr inactive
CCCCC(=O)Nc1ncc(Br)s1	NR2E3 ag-2 32 (no result: MsrA inh, GalR3 antag) | NR2E3 agonist cf inactive | PPARg-NCOR2 ctr inactive
Cc1ccc2c(CN(C)Cc3ccccc3)cc(=O)oc2c1C	none
COc1ccc(NS(=O)(=O)c2cc(NC(=O)C3=NN(c4ccccc4)C(=O)CC3)ccc2OC)cc1	none (no result: NR2E3 ag-2)
COC/C=C/C1=CC2=CC(=O)C(C)(OC(=O)c3cnc4ccccc4n3)C(=O)C2=CN1Cc1ccc(OC)cc1 (stereo unspecified)	none
CCCCC1=CC2=C(c3ccco3)C(=O)C(C)(OC(=O)c3ccc(OC)cc3)C(=O)C2=CN1c1ccccc1 (stereo unspecified)	NR2E3 ag-2 34 (no result: MsrA inh, GalR3 antag) | NR2E3 agonist cf inactive | PPARg-NCOR2 ctr inactive
COc1cc(Br)c(C(=O)c2nccc3cc(OC)c(OC)cc23)cc1OC	NR2E3 ag-2 28 | NR2E3 agonist cf 24 | PPARg-NCOR2 ctr inactive
CC1(C)Cc2c(c(-c3ccccc3)nc3sc4c(=O)[nH]c(=S)[nH]c4c23)CO1	NR2E3 ag-2 20 (no result: MsrA inh, MsrA act, NR2E3 ag-1, NadD block, GalR3 antag) | NR2E3 agonist cf inactive | PPARg-NCOR2 ctr inactive
CN(CC(=O)Nc1ccc(N2CCOCC2)cc1)C(=O)CSc1ccccc1F	none
CCC(=O)N/N=C/c1ccc(-c2ccc([N+](=O)[O-])cc2)o1	none
COC(=O)c1ccccc1NC(=O)Nc1cc(C(C)(C)C)on1	none
COc1cccc(OCc2nc3ncc(Br)cc3[nH]2)c1	NR2E3 ag-2 20 | NR2E3 agonist cf inactive | PPARg-NCOR2 ctr 26
O=C(CSc1nc2ccc(Cl)cc2[nH]1)Nc1ccc2c(c1)CCC2	NR2E3 ag-2 32 | NR2E3 agonist cf inactive | PPARg-NCOR2 ctr inactive
CCc1nnc(NC(=O)c2sc3nc4cc(C)ccc4cc3c2N)s1	NR2E3 ag-2 37 | NR2E3 agonist cf inactive | PPARg-NCOR2 ctr inactive
Cc1cc(N2C(=O)C(O)=C(C(=O)c3cc4ccccc4o3)C2c2cccc(Cl)c2)no1 (stereo unspecified)	NR2E3 ag-2 22 | NR2E3 agonist cf 39 | PPARg-NCOR2 ctr 45
CN(C)CCN1C(=O)C(O)=C(C(=O)c2cc3ccccc3o2)C1c1ccccn1 (stereo unspecified)	NR2E3 ag-2 27 (no result: MsrA inh, MsrA act, NR2E3 ag-1, NadD block, GalR3 antag) | NR2E3 agonist cf inactive | PPARg-NCOR2 ctr inactive
Cc1cc(N2C(=O)C(O)=C(C(=O)c3cc4ccccc4o3)C2c2ccc(Br)cc2)no1 (stereo unspecified)	NR2E3 ag-2 24 | NR2E3 agonist cf 25 | PPARg-NCOR2 ctr 30
CC(C)(C)c1cc(=O)n(-c2ccccc2)[nH]1	NR2E3 ag-2 29 | NR2E3 agonist cf inactive | PPARg-NCOR2 ctr inactive
CCOc1ncccc1C(=O)Nc1ccc(C(=O)Nc2ccc(OC)cc2)cc1	NR2E3 ag-2 44 | NR2E3 agonist cf 34 | PPARg-NCOR2 ctr 33
CS(=O)(=O)N1CCN(c2ccccc2NC(=O)c2ccc3ccccc3c2)CC1	none
COC(=O)Nc1ccc(S(=O)(=O)Nc2ccc(O)cc2)cc1	none
CSCCC1NC(=O)N(CC(=O)N2N=C(c3ccc(Cl)cc3)CC2c2ccco2)C1=O (stereo unspecified)	none
CCN(CC)CCCN1C(=O)C(O)=C(C(=O)c2cc3ccccc3o2)C1c1ccccn1 (stereo unspecified)	NR2E3 ag-2 22 | NR2E3 agonist cf 24 | PPARg-NCOR2 ctr 24
O=C(NC(=S)NCCc1ccccc1)c1ccccc1F	none
C=CCNC(=O)CSc1nc2sccc2c(=O)n1-c1ccccc1	NR2E3 ag-2 23 | NR2E3 agonist cf inactive | PPARg-NCOR2 ctr inactive
O=C(O)CSc1nc2ccccc2nc1Cc1ccccc1F	NR2E3 ag-2 54 | NR2E3 agonist cf 34 | PPARg-NCOR2 ctr 36
Cc1ccc(C(=O)C2=C(O)C(=O)N(Cc3ccccc3)C2c2cccnc2)o1 (stereo unspecified)	NR2E3 ag-2 40 (no result: MsrA inh, GalR3 antag) | NR2E3 agonist cf inactive | PPARg-NCOR2 ctr inactive
c1ccc(CCNc2ncnc3c2nnn3Cc2ccccc2)cc1	NR2E3 ag-2 22 | NR2E3 agonist cf inactive | PPARg-NCOR2 ctr inactive
O=C(C1=C(O)C(=O)N(CCCN2CCOCC2)C1c1ccc(Cl)cc1)c1cc2ccccc2o1 (stereo unspecified)	NR2E3 ag-2 30 (no result: MsrA act, NR2E3 ag-1, NadD block) | NR2E3 agonist cf 28 | PPARg-NCOR2 ctr 21
CCSc1cnn(-c2ccccc2)c(=O)c1SCC	NR2E3 ag-2 21 | NR2E3 agonist cf inactive | PPARg-NCOR2 ctr inactive
CC(Sc1nc2c(c(=O)[nH]1)CCCC2)C(=O)Nc1ccc(S(N)(=O)=O)cc1 (stereo unspecified)	none
